The record followed here is ChEMBL document CHEMBL1124902, “Hydroxyperfluoroazobenzenes: novel inhibitors of enzymes of androgen biosynthesis” (J Med Chem, 1990).

Structures are written as SMILES.

The target in test [1] is T1, Steroid 17-alpha-hydroxylase/17,20 lyase (Rattus norvegicus, UniProt P11715).
T1 sequence (P11715 whole entry): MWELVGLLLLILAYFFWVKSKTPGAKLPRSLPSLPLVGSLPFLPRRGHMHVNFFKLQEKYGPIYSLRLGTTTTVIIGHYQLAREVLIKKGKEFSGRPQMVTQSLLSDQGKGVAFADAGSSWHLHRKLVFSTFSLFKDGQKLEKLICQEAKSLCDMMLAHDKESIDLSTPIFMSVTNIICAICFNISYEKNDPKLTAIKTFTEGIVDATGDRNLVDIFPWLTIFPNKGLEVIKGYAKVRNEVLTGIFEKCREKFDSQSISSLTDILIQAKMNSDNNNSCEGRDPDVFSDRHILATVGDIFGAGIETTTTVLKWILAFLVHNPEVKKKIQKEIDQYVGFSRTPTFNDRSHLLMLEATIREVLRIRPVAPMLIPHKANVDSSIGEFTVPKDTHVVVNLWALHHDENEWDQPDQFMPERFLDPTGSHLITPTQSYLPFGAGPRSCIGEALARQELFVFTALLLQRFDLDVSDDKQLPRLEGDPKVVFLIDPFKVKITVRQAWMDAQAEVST
As to the kind of experiment: Inhibition of 17-alpha-hydroxylase/17,20 lyase from rat testes microsomal preparation. The test is classed as microsomes, Testis. Summed up: (§1)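 Rat testis microsomes as enzyme source. The assay contained 1 μM [³H]progesterone, 250 μM NADPH, a glucose-6-phosphate/G6P dehydrogenase regenerating system, 1 mM MgCl₂, 0.1 mM EDTA and 0.1 mM DTT in 50 mM sodium phosphate at pH 7.4, with 5% ethanol vehicle. Incubation ran 10 min at 37 °C. Substrate, 17α-OH-progesterone and product were quantified, giving separate hydroxylase and lyase steps. Each point was run in triplicate at ≥3 concentrations, and IC50 was taken from a Dixon linear regression.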

For test [2], the target named is T1, Steroid 17-alpha-hydroxylase/17,20 lyase. As to the kind of experiment: Percent inhibition of 17-alpha-hydroxylase/17,20 lyase of rat testes microsomes at 100 uM.
For test [3] the target is unchanged. The test can be described thus: Inhibition of Steroid 17-alpha-hydroxylase/17,20 lyase from rat testes microsomal preparation. The method, boiled down:
as §1

For test [4] the target is unchanged. As to the kind of experiment: Percent inhibition of Steroid 17-alpha-hydroxylase/17,20 lyase from rat testes microsomes at 100 uM.
For test [5], the target named is T2, Steroid 5-alpha-reductase (Rattus norvegicus, UniProt P24008+P31214).
T2 sequence (P24008 whole entry): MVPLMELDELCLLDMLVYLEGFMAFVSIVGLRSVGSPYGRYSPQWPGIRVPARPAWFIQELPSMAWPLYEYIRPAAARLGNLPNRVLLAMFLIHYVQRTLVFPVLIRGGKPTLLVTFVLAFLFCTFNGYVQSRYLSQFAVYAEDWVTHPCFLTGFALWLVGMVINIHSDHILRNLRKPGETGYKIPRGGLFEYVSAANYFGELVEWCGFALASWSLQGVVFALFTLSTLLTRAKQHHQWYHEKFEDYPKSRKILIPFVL
T2 sequence (P31214 whole entry): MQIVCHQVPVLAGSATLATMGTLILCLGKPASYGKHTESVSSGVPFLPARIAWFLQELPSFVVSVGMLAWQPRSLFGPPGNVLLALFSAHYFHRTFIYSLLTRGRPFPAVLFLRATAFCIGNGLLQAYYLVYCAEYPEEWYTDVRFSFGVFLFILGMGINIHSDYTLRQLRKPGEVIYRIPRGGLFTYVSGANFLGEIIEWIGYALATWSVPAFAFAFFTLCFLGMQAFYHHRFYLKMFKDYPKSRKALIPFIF
The test can be described thus: Inhibition of rat testosterone-5 alpha-reductase activity at pH 6.6 from rat. In kind it is protein assay. The method, boiled down:
(§2)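 Crude nuclear fraction (ca. 1.5 mg) from adult Wistar rat ventral prostate, in 50 mM potassium phosphate. The substrate was 5 μM testosterone with 4-[¹⁴C]testosterone, plus 1 mM NADPH and 1 mM DTT. Incubation ran 30 min at 37 °C and was stopped with ethyl acetate/HgCl₂. [¹⁴C]DHT was measured by TLC radioscan. Inhibitors were added in 2% DMSO at 1, 2, 5, 10 and 20 μM, with assays in duplicate.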

In test [6] the target is T2, Steroid 5-alpha-reductase. As to the kind of experiment: Inhibition of Testosterone-5 alpha-reductase activity at pH 7.4 from rat. The test is classed as protein assay. Summed up:
as §2

In test [7] the target is T2, Steroid 5-alpha-reductase. As to the kind of experiment: Inhibition of Testosterone-5 alpha-reductase activity at pH 7.4 from rat; B = no inhibition at the highest concentration tested (20 uM). The test is classed as protein assay. The method, boiled down:
as §2

The target of test [8] is T2, Steroid 5-alpha-reductase. The test can be described thus: Inhibition of Testosterone-5 alpha-reductase activity at pH 6.6 from rat; B = no inhibition at the highest concentration tested (20 uM). The test is classed as protein assay. The method, boiled down:
as §2

The target in test [9] is T1, Steroid 17-alpha-hydroxylase/17,20 lyase. The test can be described thus: Percent inhibition of Steroid 17-alpha-hydroxylase/17,20 lyase of rat testes microsomes at 100 uM.
Test [10] deals with T2, Steroid 5-alpha-reductase. As to the kind of experiment: Binding constant of Testosterone-5 alpha-reductase activity at pH 7.4. In kind it is protein assay.

In the case of `Fc1c(F)c(F)c2c(c1F)N=Nc1c(F)c(F)c(F)c(F)c1O2`, the IC50 in test [1] amounted to 50 µM; in [3], 15 µM. In addition, the inhibition at 100 µM in [2] is 67%; in test [4], 88%.

Turning to `CC(=O)[C@H]1CC[C@H]2[C@@H]3CCC4=CC(=O)CC[C@]4(C)[C@H]3CC[C@]12C` [PROGESTERONE], the IC50 in [5] worked out at 1.6 µM; in [6], 2.6 µM.

For the compound `c1ccc(/N=N/c2ccccc2)cc1` [AZOBENZENE], the inhibition at 100 µM in test [2] and in test [4] was 0% throughout. Besides, the IC50 entry in test [7] is listed as “No inhibition”.

Turning to `Oc1c(F)c(F)c(F)c(F)c1/N=N/c1c(F)c(F)c(F)c(F)c1F`, the values for the IC50 in test [1], in test [8] and in [3] were 63 µM, “No inhibition” and 16 µM, respectively. In addition, the inhibition at 100 µM in test [2] was 62%; in test [4], 83%.

In the case of `Oc1c(F)c(F)c(/N=N/c2c(F)c(F)c(F)c(F)c2F)c(F)c1F`, the IC50 in [1] stood at 30 µM; in test [5], 2 µM; in test [6] it was 14 µM; in test [3], 33 µM. Also, the inhibition at 100 µM turned out to be 76% in test [9] and 71% in test [4]. The Ki in [10] amounted to 10 µM.

Consider `Oc1c(F)c(F)c(/N=N/c2c(F)c(F)c(O)c(F)c2F)c(F)c1F`, for which the inhibition at 100 µM in test [2] worked out at 15%; in [4] it was 14%. In addition, the IC50 in test [5] was 0.79 µM; in test [6] it was 5 µM. Besides, the Ki in test [10] was 4 µM.

In the case of `Oc1ccc(/N=N/c2ccccc2)cc1`, the inhibition at 100 µM in test [2] is 6%; in test [4], 0%. Moreover, the 50% inhibitory concentration (IC50) result in test [7] is “No inhibition”.

For the compound `CC(=O)N1CCN(c2ccc(OCC3COC(Cn4ccnc4)(c4ccc(Cl)cc4Cl)O3)cc2)CC1` (stereo unspecified) [KETOCONAZOLE], the IC50 was found to be 6 µM in test [1] and 11 µM in test [3]. Also, the inhibition at 100 µM in test [2] is 62%; in [4] it was 48%.

Regarding `Fc1c(F)c(F)c(/N=N/c2c(F)c(F)c(F)c(F)c2F)c(F)c1F`, the inhibition at 100 µM in test [2] is 4%; in test [4] it was 0%. In addition, in [7], the IC50 result was “No inhibition”.

By IC50 is commonly meant the concentration that inhibits the measured activity by half. High values mean lower potency, low ones higher potency. For orientation: inhibition means how much of the control response was suppressed. Low readings indicate a weak effect, high ones a strong effect. For orientation: Ki means a measure of affinity in units of concentration, obtained from inhibition or displacement. Higher therefore signals a looser hold on the target.
